Measured values taken from ChEMBL document CHEMBL4425113, “Chromenopyrazole, a Versatile Cannabinoid Scaffold with in Vivo Activity in a Model of Multiple Sclerosis” (J Med Chem, 2016).
The source made the active and inactive calls. The calls are words filed in the database; no cut-off is given here.

Assays:
[1] = biological target: T1, Cannabinoid receptor 2 (Homo sapiens, UniProt P34972); assay: Displacement of [3H]-CP55940 from human CB2 receptor expressed in HEK293 cell membranes after 90 mins by liquid scintillation counting method
[2] = organism: Homo sapiens; assay: Selectivity ratio of Ki for human CB1 receptor to Ki for human CB2 receptor
Procedure, shortened: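 Membranes from cells transfected with hCB1 (8 μg/well; Tris 50 mM, MgCl2 5 mM, EDTA 2.5 mM, BSA 0.5 mg/mL, pH 7.4) or hCB2 (4 μg/well; EGTA 2.5 mM, BSA 1 mg/mL, pH 7.5); [3H]CP55940, 90 min at 30 °C. […] Nonspecific binding 10 μM WIN55212-2; GF/C filtration, scintillation; ≥3 experiments in triplicate.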

[3] = biological target: T2, Cannabinoid receptor 1 (Homo sapiens, UniProt P21554); assay: biochemical; assay type: cell-based, HEK293
[4] = biological target: T1, Cannabinoid receptor 2; assay: Antagonist activity at human CB2 receptor expressed in HEK293 cell membranes assessed as inhibition of CP55940-mediated suppression of forskolin-stimulated cAMP accumulation at 1 uM after 60 mins by HTRF assay; assay type: functional, cell-based
[5] = organism: Homo sapiens; assay: Selectivity ratio of Ki for human CB2 receptor to Ki for human CB1 receptor
[6] = biological target: T1, Cannabinoid receptor 2; assay: Partial agonist activity at human CB2 receptor expressed in HEK293 cell membranes assessed as inhibition of forskolin-stimulated cAMP accumulation at 1 uM after 60 mins by HTRF assay; assay type: functional, cell-based
Procedure, shortened: (§1)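 HEK293 cells stably expressing hCB2, 5.000 cells/well, forskolin-stimulated; Lance-Ultra TR-FRET cAMP kit, 60 min room temperature with HTRF reagents; 665/620 nm ratio converted to cAMP via standard curve; forskolin level set to 100%.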

[7] = Binding affinity to PDEA modified AGP (unknown origin) at 40 uM by surface plasmon resonance method; assay type: ADME; settings: human, isolated protein
[8] = biological target: T1, Cannabinoid receptor 2; assay: Partial agonist activity at human CB2 receptor expressed in HEK293 cell membranes assessed as inhibition of forskolin-stimulated cAMP accumulation at 200 nM after 60 mins by HTRF assay; assay type: functional, cell-based; procedure, shortened: as §1
[9] = biological target: T2, Cannabinoid receptor 1; assay: Agonist activity at human CB1 receptor expressed in HEK293 cell membranes assessed as induction of [35S]-GTPgammaS binding after 60 mins by liquid scintillation spectrometric method; assay type: functional
[10] = biological target: T1, Cannabinoid receptor 2; assay: Agonist activity at human CB2 receptor expressed in HEK293 cell membranes assessed as induction of [35S]-GTPgammaS binding after 60 mins by liquid scintillation spectrometric method; assay type: functional
[11] = biological target: T1, Cannabinoid receptor 2; assay: Agonist activity at human CB2 receptor expressed in HEK293 cell membranes assessed as inhibition of forskolin-stimulated cAMP accumulation after 60 mins by HTRF assay; assay type: functional, cell-based
[12] = biological target: T1, Cannabinoid receptor 2; assay: Agonist activity at human CB2 receptor expressed in HEK293 cell membranes assessed as inhibition of forskolin-stimulated cAMP accumulation at 200 nM after 60 mins by HTRF assay; assay type: functional, cell-based; procedure, shortened: as §1
[13] = biological target: T1, Cannabinoid receptor 2; assay: Agonist activity at human CB2 receptor expressed in HEK293 cell membranes assessed as inhibition of forskolin-stimulated cAMP accumulation at 1 uM after 60 mins by HTRF assay; assay type: functional, cell-based; procedure, shortened: as §1
[14] = biological target: T1, Cannabinoid receptor 2; assay: Antagonist activity at human CB2 receptor expressed in HEK293 cell membranes assessed as inhibition of CP55940-mediated suppression of forskolin-stimulated cAMP accumulation at 200 nM after 60 mins by HTRF assay; assay type: functional, cell-based

T1 sequence (P34972 whole entry): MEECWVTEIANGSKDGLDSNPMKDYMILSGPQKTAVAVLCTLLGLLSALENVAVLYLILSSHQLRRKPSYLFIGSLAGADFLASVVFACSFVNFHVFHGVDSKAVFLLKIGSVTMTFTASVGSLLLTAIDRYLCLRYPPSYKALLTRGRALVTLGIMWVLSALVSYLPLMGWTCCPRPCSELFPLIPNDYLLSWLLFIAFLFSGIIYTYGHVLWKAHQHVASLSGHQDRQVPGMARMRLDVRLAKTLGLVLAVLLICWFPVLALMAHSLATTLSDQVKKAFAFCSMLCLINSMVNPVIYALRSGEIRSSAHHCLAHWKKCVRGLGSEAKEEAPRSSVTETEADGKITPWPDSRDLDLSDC
T2 sequence (P21554 whole entry): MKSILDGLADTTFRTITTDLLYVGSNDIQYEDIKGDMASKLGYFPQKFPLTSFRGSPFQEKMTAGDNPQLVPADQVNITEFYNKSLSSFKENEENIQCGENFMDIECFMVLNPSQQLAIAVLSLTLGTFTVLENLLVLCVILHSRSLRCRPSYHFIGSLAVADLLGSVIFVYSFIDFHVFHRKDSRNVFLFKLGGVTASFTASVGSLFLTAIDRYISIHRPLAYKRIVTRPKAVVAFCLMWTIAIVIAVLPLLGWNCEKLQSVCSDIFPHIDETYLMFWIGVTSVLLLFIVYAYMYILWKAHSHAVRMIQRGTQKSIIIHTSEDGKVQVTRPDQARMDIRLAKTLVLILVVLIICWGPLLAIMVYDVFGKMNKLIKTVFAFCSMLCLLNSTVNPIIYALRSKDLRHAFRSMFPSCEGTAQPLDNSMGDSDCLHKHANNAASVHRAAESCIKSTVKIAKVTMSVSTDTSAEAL

Structure (SMILES)	Ki [1]	Ratio Ki [2]	Ki [3]	further results
CCCCCCC(C)(C)c1cc(OCc2ccccc2)c2c(c1)OC(C)(C)c1cnn(-c3ccc(Cl)c(Cl)c3)c1-2	3740 nM	> 10.7	> 40000 nM	–
CCCCCCC(C)(C)c1cc(OCCCO)c2c(c1)OC(C)(C)c1cn(CC)nc1-2	97.4 nM	> 411	> 40000 nM	inhibition [4]: Active
CCCCCCC(C)(C)c1cc(O)c2c(c1)OC(C)(C)c1cnn(CC)c1-2	–	–	–	Ratio Ki [5]: > 8000; Ki ([3]; hek293): 4.5 nM
CCCCCCC(C)(C)c1cc(OCCCBr)c2c(c1)OC(C)(C)c1cn(C)nc1-2	77.3 nM	19.1	1480 nM	inhibition [6]: Active; PB [7]: Active; inhibition [8]: Active
CCCCCCC(C)(C)c1cc(OCCO)c2c(c1)OC(C)(C)c1cn(CC)nc1-2	211 nM	31	6510 nM	PB [7]: Active
CCCCCCC(C)(C)c1cc(O)c2c(c1)OC(C)(C)c1cnn(-c3ccc(Cl)cc3Cl)c1-2	–	–	–	Ratio Ki [5]: > 7500; Ki ([3]; hek293): 5.2 nM
CCCCCCC(C)(C)c1cc2c(c3c1CCCO3)-c1c(cnn1CC)C(C)(C)O2	564 nM	> 17.7	> 10000 nM	PB [7]: Active
CCCCCCC(C)(C)c1cc(OCCCO)c2c(c1)OC(C)(C)c1cnn(-c3ccc(Cl)cc3Cl)c1-2	> 40000 nM	–	> 40000 nM	–
CCCCCCC(C)(C)c1cc(O)c2c(c1)OC(C)(C)c1cnoc1-2	5.3 nM	2.9	15.4 nM	PB [7]: Active; EC50 [9]: 15.8 nM; Emax [10]: 114%; Emax [11]: 98%; IC50 [11]: 134 nM; inhibition [12]: Active; inhibition [13]: Active
C=C(C)[C@@H]1CCC(C)=C[C@H]1c1c(O)cc(CCCCC)cc1O [CANNABIDIOL]	–	–	–	PB [7]: Active
CCCCCCC(C)(C)c1cc(OCCCO)c2c(c1)OC(C)(C)c1cnn(CC)c1-2	440 nM	3.6	1610 nM	–
CCCCCCC(C)(C)c1cc2c(c3c1CCCO3)-c1nn(CC)cc1C(C)(C)O2	122 nM	> 330	> 40000 nM	Emax [11]: 98%; IC50 [11]: 25.5 nM; inhibition [12]: Active; inhibition [13]: Active
CCCCCCC(C)(C)c1cc(OC)c2c(c1)OC(C)(C)c1cn[nH]c1-2	87.1 nM	3.1	272 nM	PB [7]: Active
CCCCCCC(C)(C)c1cc(OC)c2c(c1)OC(C)(C)c1cn(CC)nc1-2	92.6 nM	31.8	2930 nM	inhibition [6]: Active; PB [7]: Active; inhibition [8]: Active
CCCCCCC(C)(C)c1cc(O)c2c(c1)OC(C)(C)c1cn(CC)nc1-2	–	–	–	Ratio Ki [5]: > 2000; Ki ([3]; hek293): 18.6 nM
CCCCCCC(C)(C)c1cc(OCCCO)c2c(c1)OC(C)(C)c1cnn(-c3ccc(Cl)c(Cl)c3)c1-2	> 40000 nM	–	> 40000 nM	–
CCCCCCC(C)(C)c1cc(O)c2c(c1)OC(C)(C)c1cnn(CCO)c1-2	366 nM	–	19.1 nM	Ratio Ki [5]: 19.1
CCCCCCC(C)(C)c1cc(OC)c2c(c1)OC(C)(C)c1cnn(-c3ccc(Cl)cc3Cl)c1-2	1490 nM	–	1690 nM	–
CCCCCCC(C)(C)c1cc(OCc2ccccc2)c2c(c1)OC(C)(C)c1cnn(CC)c1-2	296 nM	2	614 nM	–
CCCCCCC(C)(C)c1cc(OCCCO)c2c(c1)OC(C)(C)c1cn[nH]c1-2	26 nM	17.3	450 nM	inhibition [6]: Active; PB [7]: Active; inhibition [8]: Active
CCCCCCC(C)(C)c1cc(O)c2c(c1)OC(C)(C)c1cnn(-c3cc(F)cc(F)c3)c1-2	> 40000 nM	–	> 40000 nM	–
CCCCCCC(C)(C)c1cc(OC)c([C@H]2C=C(CO)[C@@H]3C[C@H]2C3(C)C)c(OC)c1	–	–	–	Emax [10]: 91%
CCCCCCC(C)(C)c1cc(O)c2c(c1)OC(C)(C)c1cn(CCO)nc1-2	39.6 nM	1.4	54.4 nM	EC50 [9]: 299 nM

Structure (SMILES)	Ki [1]	Ratio Ki [2]	Ki [3]	further results
CCCCCCC(C)(C)c1cc(O)c2c(c1)OC(C)(C)c1cnn(C3CCCCC3)c1-2	53.7 nM	21.5	1140 nM	PB [7]: Active
CCCCCCC(C)(C)c1cc(O)c2c(c1)OC(C)(C)c1cn[nH]c1-2	–	–	–	Ratio Ki [5]: > 1400; Ki ([3]; hek293): 28.5 nM
CCCCCCC(C)(C)c1cc(O)c2c(c1)OC(C)(C)c1cn(C)nc1-2	–	–	–	Ratio Ki [5]: > 2500; Ki ([3]; hek293): 14.2 nM
CCCCCCC(C)(C)c1cc(O)c2c(c1)OC(C)(C)c1cn(CO)nc1-2	59.4 nM	3.7	218 nM	–
CCCCCCC(C)(C)c1cc(OCCCO)c2c(c1)OC(C)(C)c1cnoc1-2	65.5 nM	5.1	333 nM	Emax [10]: 96%; Emax [11]: 91%; IC50 [11]: 14 nM; inhibition [12]: Active; inhibition [13]: Active
CCCC(C)(C)c1ccc2c(c1)OC(C)(C)[C@@H]1CC=C(C)C[C@@H]21	–	–	–	Emax [11]: 98%; IC50 [11]: 81.8 nM
CCCCCCC(C)(C)c1cc(OCCO)c2c(c1)OC(C)(C)c1cn[nH]c1-2	3.6 nM	18	64.8 nM	Emax [10]: 110%; Emax [11]: 95%; IC50 [11]: 21.6 nM; inhibition [12]: Active; inhibition [13]: Active
CCCCCCC(C)(C)c1cc(OC)c2c(c1)OC(C)(C)c1cnn(CC)c1-2	159 nM	31.6	5040 nM	inhibition [6]: Active; inhibition [8]: Active
CCCCC/C=C\C/C=C\C/C=C\C/C=C\CCCC(=O)NCCO [ANANDAMIDE]	–	–	–	PB [7]: Active
CCCCCCC(C)(C)c1cc(OCCCBr)c2c(c1)OC(C)(C)c1cn(CC)nc1-2	87.1 nM	7.5	657 nM	–
CCCCCCC(C)(C)c1cc(OCC)c2c(c1)OC(C)(C)c1cnn(-c3ccc(Cl)c(Cl)c3)c1-2	3540 nM	> 11.3	> 40000 nM	–
CCCCCCC(C)(C)c1cc(OC)c2c(c1)OC(C)(C)c1cnn(-c3ccc(Cl)c(Cl)c3)c1-2	2260 nM	–	2320 nM	–
CCCCCCC(C)(C)c1cc(O)c2c(c1)OC(C)(C)c1cnn(-c3cccc(OC)c3)c1-2	562 nM	11.5	6440 nM	–
CCCCCCC(C)(C)c1cc(OCc2ccccc2)c2c(c1)OC(C)(C)c1cn(CC)nc1-2	212 nM	3.1	671 nM	–
CCCCC/C=C\C/C=C\C/C=C\C/C=C\CCCC(=O)OC(CO)CO [2-ARACHIDONOYLGLYCEROL]	–	–	–	PB [7]: Active
CCCCCCC(C)(C)c1cc(OCc2ccccc2)c2c(c1)OC(C)(C)c1cn(C)nc1-2	209 nM	3.3	702 nM	–
CCCCCCC(C)(C)c1cc(OCCO)c2c(c1)OC(C)(C)c1cn(C)nc1-2	39.8 nM	27.2	1090 nM	inhibition [14]: inactive
CCCCCCC(C)(C)c1cc(OC)c2c(c1)OC(C)(C)c1cn(C)nc1-2	66.4 nM	62.6	4160 nM	PB [7]: Active; inhibition [14]: inactive
CCCCCCC(C)(C)c1cc(OCc2ccccc2)c2c(c1)OC(C)(C)c1cn[nH]c1-2	93.3 nM	–	22.4 nM	inhibition [6]: Active; EC50 [9]: 191 nM; inhibition [8]: Active; Ratio Ki [5]: 4.2
CCCCCCC(C)(C)c1cc(OCCCO)c2c(c1)OC(C)(C)c1cn(C)nc1-2	364 nM	> 110	> 40000 nM	–
CCCCCCC(C)(C)c1cc(O)c2c(c1)OC(C)(C)c1cnn(-c3ccc(Cl)c(Cl)c3)c1-2	–	1.9	–	Ki ([1]; hek293): 270 nM; Ki ([3]; hek293): 514 nM
CCCCCCC(C)(C)c1cc(OCc2ccccc2)c2c(c1)OC(C)(C)c1cnn(-c3ccc(Cl)cc3Cl)c1-2	> 40000 nM	–	> 40000 nM	–
